Measurements: ChEMBL document CHEMBL1126550, “Nanomolar-affinity, non-peptide oxytocin receptor antagonists” (J Med Chem, 1993)

How the values were obtained:
Rattus norvegicus [1] = species: Rattus norvegicus; test: Tested for antagonistic activity in isolated rat uterus; type: functional; conditions: read-out: pA2 (converted)
Oxytocin receptor [2] = biological target: T1, Oxytocin receptor (Rattus norvegicus, UniProt P70536); test: Inhibition of radioligand [3H]oxytocin binding at the oxytocin (OT) receptor in rat uterine tissue
T1 sequence (P70536 whole entry): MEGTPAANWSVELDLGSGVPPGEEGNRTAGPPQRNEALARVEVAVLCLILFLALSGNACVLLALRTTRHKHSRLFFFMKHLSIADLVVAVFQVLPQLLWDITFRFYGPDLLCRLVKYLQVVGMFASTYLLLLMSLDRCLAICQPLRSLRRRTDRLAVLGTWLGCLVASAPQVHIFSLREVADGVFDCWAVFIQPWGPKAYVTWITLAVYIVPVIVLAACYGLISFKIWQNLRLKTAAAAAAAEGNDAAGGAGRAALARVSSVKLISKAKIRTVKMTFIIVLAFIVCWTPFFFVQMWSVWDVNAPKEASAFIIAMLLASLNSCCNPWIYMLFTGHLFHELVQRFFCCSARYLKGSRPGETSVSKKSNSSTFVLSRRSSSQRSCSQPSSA
Summary of the method: (§1)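 Uteri taken from rats given diethylstilbestrol dipropionate (0.3 mg/kg ip, 18–24 h before), crude membranes. 1 nM [3H]OT (30–60 Ci/mmol), equilibrium 60 min at 22 °C in 50 mM Tris-HCl, 5 mM MgCl2, 0.1% BSA, pH 7.4. Nonspecific binding with 1 mM unlabeled OT. Filtered on glass fiber. Initial single-concentration screen, then IC50 from seven concentrations by linear regression.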

Oxytocin receptor [3] = biological target: T1, Oxytocin receptor; test: Tested against rat uterine OT receptor; summary of the method: as §1
Vasopressin V2 receptor = Vasopressin V2 receptor (Rattus norvegicus, UniProt Q00788); test: Inhibition of radioligand [3H]-AVP binding to the vasopressin V2 receptor in rat kidney tissue
Chain of Vasopressin V2 receptor (Q00788 whole entry): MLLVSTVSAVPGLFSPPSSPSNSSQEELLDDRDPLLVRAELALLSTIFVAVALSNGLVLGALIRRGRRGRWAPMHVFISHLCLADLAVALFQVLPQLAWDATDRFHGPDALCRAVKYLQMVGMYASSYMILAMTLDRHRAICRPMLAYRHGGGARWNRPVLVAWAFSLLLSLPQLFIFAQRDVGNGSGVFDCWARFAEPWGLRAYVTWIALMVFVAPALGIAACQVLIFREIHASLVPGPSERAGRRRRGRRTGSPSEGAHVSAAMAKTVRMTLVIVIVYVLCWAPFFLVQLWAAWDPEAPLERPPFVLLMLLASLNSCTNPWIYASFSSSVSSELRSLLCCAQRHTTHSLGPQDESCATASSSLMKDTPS
Summary of the method: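 [3H]AVP (80–90 Ci/mmol) at 2 nM competed on crude membranes from male rat kidney medulla (V2 sites). Equilibrium 30 min at 30 °C in 100 mM Tris-HCl, 5 mM MgCl2, 0.1% BSA, 50 μM PMSF, 50 μg/mL bacitracin, pH 8.0. Nonspecific binding with 10 μM unlabeled AVP. Glass-fiber filtration. IC50 by linear regression of % inhibition vs log concentration, seven concentrations.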

Oxytocin receptor [4] = biological target: T2, Oxytocin receptor (Homo sapiens, UniProt P30559); test: Tested against human uterine OT receptor
T2 sequence (P30559 whole entry): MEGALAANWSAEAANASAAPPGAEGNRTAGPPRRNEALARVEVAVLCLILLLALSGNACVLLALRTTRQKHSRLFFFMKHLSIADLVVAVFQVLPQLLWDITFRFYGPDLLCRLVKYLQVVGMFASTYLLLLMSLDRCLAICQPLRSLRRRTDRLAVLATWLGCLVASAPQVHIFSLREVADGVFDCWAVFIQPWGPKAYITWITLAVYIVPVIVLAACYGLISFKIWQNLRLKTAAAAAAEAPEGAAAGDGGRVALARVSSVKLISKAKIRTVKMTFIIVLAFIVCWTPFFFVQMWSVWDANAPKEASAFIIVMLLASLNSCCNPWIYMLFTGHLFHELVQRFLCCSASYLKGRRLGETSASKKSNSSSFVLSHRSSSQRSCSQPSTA

Rattus norvegicus [5] = test: Tested for inhibition of OT-stimulated uterine activity in the rat after an intravenous dose; type: functional
Vasopressin V1 receptor = Vasopressin V1 receptor (Rattus norvegicus, UniProt P48974+P30560); test: Inhibition of radioligand [3H]AVP binding to the vasopressin V1 receptor in rat liver tissue
Summary of the method: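 Crude membranes from male rat liver (V1 sites) competed with 1 nM [3H]AVP (80–90 Ci/mmol). Equilibrium 30 min, 30 °C, buffer 100 mM Tris-HCl, 5 mM MgCl2, 0.1% BSA, 50 μM PMSF, 50 μg/mL bacitracin, pH 8.0. 10 μM unlabeled AVP for nonspecific binding. Filtration through glass-fiber filters. IC50 from linear regression over seven concentrations.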

SMILES: CC1(C)[C@@H]2CC[C@@]1(CS(=O)(=O)N1CCC3(CCc4ccccc43)CC1)[C@@H](NC(=O)Cc1c[nH]cn1)C2
- Kb (Rattus norvegicus [1]): 0.0117 µM
- IC50 (Oxytocin receptor [2]): 0.052 µM
- Ki (Oxytocin receptor [3]): 0.026 µM
- IC50 (Vasopressin V2 receptor): 17 µM
- Ki (Oxytocin receptor [4]): 0.061 µM
- AD50 (Rattus norvegicus [5]): 1.5 mg/kg
- IC50 (Vasopressin V1 receptor): 5.6 µM

SMILES: CC1(C)[C@@H]2CC[C@@]1(CS(=O)(=O)N1CCC3(CCc4ccccc43)CC1)[C@@H](N1C(=O)NC(Cc3c[nH]cn3)C1=O)C2 (stereo in doubt)
- IC50 (Oxytocin receptor [2]): 0.013 µM
- IC50 (Vasopressin V2 receptor): 1.4 µM
- IC50 (Vasopressin V1 receptor): 0.42 µM
